Reference: ChEMBL document CHEMBL3580660, “Synthesis and Biological Evaluation of Novel Olean-28,13β-lactams as Potential Antiprostate Cancer Agents” (J Med Chem, 2015)
Active and inactive are the calls of the source. The rule behind the calls is not given here.

Experiments:
[1] = tested on: Mus musculus; test: Acute toxicity in ICR mouse assessed as mortality at 640 mg/kg, oral gavage after 4 hrs; type: organism-based; conditions: in vivo
Procedure, shortened: (§1)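 ICR mice of both sexes, 7 weeks old, held under SPF conditions. Each got one gavage dose (800, 640, 512, 409.6 or 327.8 mg/kg) or vehicle, n = 8 per group. Deaths were recorded at 1 h, 4 h, 3 d and 4–14 d. Behaviour, water and food intake, body weight and activity were followed to day 14. LD50 given with 95% confidence limits.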

[2] = Apparent permeability across basolateral to apical side in human Caco2 cells at 0.5 uM measured after 30 mins by LC-MS/MS analysis; type: ADME, cell-based; conditions: Caco-2
Procedure, shortened: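 Caco2 monolayers (passages 20−40) grown 21 days at 37 °C, 5% CO2; integrity checked by TEER. Test drug 0.5 μM applied in triplicate, apical pH 6.8, basolateral pH 7.4, 37 °C for 30 min, A→B and B→A. Donor and receiver sampled, concentration by LC−MS/MS; Papp calculated; efflux ratio = Papp B→A / Papp A→B.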

[3] = tested on: DU-145; test: Effect on Akt protein expression in human DU145 cells at 0.08 to 0.32 uM after 24 hrs by Western blot analysis; type: functional, cell-based
Procedure, shortened: (§2)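 DU-145 cells (5 × 10^5/well) in 10% FCS Ham's F-12K overnight, treated in duplicate with compound or vehicle 24 h; lysed (Tris pH 8, EGTA, NaCl, NP-40, Triton X-100), protein by BCA. Blots blocked in 5% milk, probed for AKT, p-AKT Ser473, mTOR, p-mTOR Ser2448, Bax, Bcl-2, β-actin; ECL detection, densitometry relative to control; three separate experiments.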

[4] = tested on: DU-145; test: Anticancer activity against human DU145 cells xenografted in BALB/c mouse assessed as decrease in tumor growth at 8.5 mg/kg, oral gavage for 21 days relative to vehicle treated control; type: functional; conditions: DU-145, po, 504 h
Procedure, shortened: (§3)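 Male BALB/c nude mice (6−8 weeks, 18−22 g) implanted subcutaneously on right axillary flank with 2 × 10^6 DU-145 cells in 0.1 mL saline. At 100 ± 30 mm3 tumors, randomized (n = 5/group) to daily gavage for 21 days; vehicle DMSO/Cremphor EL/PBS 1:1:8. Tumor volume every 3 days; tumors excised and weighed at end; TGI from mean tumor weights vs vehicle; body weight tracked.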

[5] = tested on: DU-145; test: Induction of apoptosis in human DU145 cells assessed as reduction in Bcl2 expression at 0.08 to 0.32 uM after 24 hrs by Western blot analysis; type: functional, cell-based; procedure, shortened: as §2
[6] = Stability in rat plasma assessed as compound remaining after 1 hr by LC-MS/MS analysis; type: ADME, cell-free; conditions: read-out: Stability
Procedure, shortened: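 Compound at 50 ng/mL incubated in pooled heparinized rat plasma, 37 °C, 60 min. Proteins precipitated with 5 volumes cold acetonitrile containing internal standard; remaining compound measured by LC−MS/MS and expressed as percent remaining; mean ± SD.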

[7] = tested on: DU-145; test: Induction of apoptosis in human DU145 cells assessed as increase in Bax to Bcl2 ratio at 0.08 to 0.32 uM after 24 hrs by Western blot analysis; type: functional, cell-based; procedure, shortened: as §2
[8] = tested on: DU-145; test: Induction of cell cycle arrest in human DU145 cells assessed as cells accumulation at S phase at 0.08 uM after 24 hrs by propidium iodide staining-based flow cytometry (reference value: 24%); type: functional
[9] = tested on: Mus musculus; test: Acute toxicity in ICR mouse assessed as mortality at 327.8 mg/kg, oral gavage after 4 to 14 days; type: organism-based; conditions: in vivo; procedure, shortened: as §1
[10] = biological target: Cytochrome P450 3A4 (Homo sapiens, UniProt P08684); test: Inhibition of CYP3A4 in human liver microsomes using midazolam as substrate after 1 hr by LC-MS/MS analysis
[11] = tested on: Mus musculus; test: Toxicity in human DU145 cells xenografted in BALB/c mouse assessed as change in body weight at 17 mg/kg, oral gavage for 21 days relative to vehicle treated control; type: organism-based, DU-145; conditions: in vivo, 504 h; procedure, shortened: as §3
[12] = tested on: Mus musculus; test: Acute toxicity in ICR mouse assessed as mortality at 512 mg/kg, oral gavage after 1 hr; type: organism-based; conditions: in vivo; procedure, shortened: as §1
[13] = tested on: Mus musculus; test: Toxicity in human DU145 cells xenografted in BALB/c mouse assessed as change in body weight at 8.5 mg/kg, oral gavage for 21 days relative to vehicle treated control; type: organism-based, DU-145; conditions: in vivo, 504 h; procedure, shortened: as §3
[14] = tested on: Mus musculus; test: Acute toxicity in ICR mouse assessed as mortality at 640 mg/kg, oral gavage after 1 hr; type: organism-based; conditions: in vivo; procedure, shortened: as §1
[15] = tested on: DU-145; test: Induction of cell cycle arrest in human DU145 cells assessed as cells accumulation at G2/M phase at 0.16 uM after 24 hrs by propidium iodide staining-based flow cytometry (reference value: 22%); type: functional
[16] = Acute toxicity in ICR mouse assessed as survival at 800 mg/kg, oral gavage on day 14; type: organism-based; conditions: in vivo; procedure, shortened: as §1
[17] = tested on: Mus musculus; test: Acute toxicity in ICR mouse assessed as mortality at 327.8 mg/kg, oral gavage after 3 days; type: organism-based; conditions: in vivo, 72 h; procedure, shortened: as §1
[18] = Antiproliferative activity against human WPMY-1 cells after 72 hrs by CCK8 assay; type: functional, cell-based; conditions: WPMY-1, 72 h
Procedure, shortened: (§4)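 CCK-8 assay: DU-145, H460, Bxpc-3, BEL-7404 and nontumor WPMY-1 cells seeded at 5 × 10^3 cells/well in 10% FCS DMEM overnight, then exposed in triplicate to 0.041−10 μM for 72 h. CCK-8 added for final 30 min, absorbance 450 nm; inhibition relative to medium-only controls after background subtraction; IC50 as concentration giving 50% inhibition.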

[19] = tested on: DU-145; test: Induction of cell cycle arrest in human DU145 cells assessed as cells accumulation at G0/G1 phase at 0.16 uM after 24 hrs by propidium iodide staining-based flow cytometry (reference value: 54%); type: functional
[20] = Antiproliferative activity against human BxPC3 cells after 72 hrs by CCK8 assay; type: functional, cell-based; conditions: BXPC-3, 72 h; procedure, shortened: as §4
[21] = tested on: Mus musculus; test: Acute toxicity in ICR mouse assessed as total mortality at […] mg/kg, oral gavage up to 14 days; type: organism-based; conditions: in vivo, 336 h; procedure, shortened: as §1
[22] = tested on: Mus musculus; test: Acute toxicity in ICR mouse assessed as total mortality at 800 mg/kg, oral gavage up to 14 days; type: organism-based; conditions: in vivo, 336 h; procedure, shortened: as §1
[23] = tested on: DU-145; test: Induction of cell cycle arrest in human DU145 cells assessed as cells accumulation at G2/M phase at 0.08 uM after 24 hrs by propidium iodide staining-based flow cytometry (reference value: 22%); type: functional
[24] = Acute toxicity in ICR mouse assessed as survival at 409.6 mg/kg, oral gavage on day 14; type: organism-based; conditions: in vivo; procedure, shortened: as §1
[25] = tested on: DU-145; test: Anticancer activity against human DU145 cells xenografted in BALB/c mouse assessed as decrease in tumor growth at 17 mg/kg, oral gavage for 21 days relative to vehicle treated control; type: functional; conditions: DU-145, po, 504 h; procedure, shortened: as §3
[26] = tested on: DU-145; test: Induction of cell cycle arrest in human DU145 cells assessed as cells accumulation at S phase at 0.16 uM after 24 hrs by propidium iodide staining-based flow cytometry (reference value: 24%); type: functional
[27] = tested on: Mus musculus; test: Acute toxicity in ICR mouse assessed as mortality at 409.6 mg/kg, oral gavage after 4 hrs; type: organism-based; conditions: in vivo; procedure, shortened: as §1

Cytochrome P450 3A4, sequence (P08684 whole entry): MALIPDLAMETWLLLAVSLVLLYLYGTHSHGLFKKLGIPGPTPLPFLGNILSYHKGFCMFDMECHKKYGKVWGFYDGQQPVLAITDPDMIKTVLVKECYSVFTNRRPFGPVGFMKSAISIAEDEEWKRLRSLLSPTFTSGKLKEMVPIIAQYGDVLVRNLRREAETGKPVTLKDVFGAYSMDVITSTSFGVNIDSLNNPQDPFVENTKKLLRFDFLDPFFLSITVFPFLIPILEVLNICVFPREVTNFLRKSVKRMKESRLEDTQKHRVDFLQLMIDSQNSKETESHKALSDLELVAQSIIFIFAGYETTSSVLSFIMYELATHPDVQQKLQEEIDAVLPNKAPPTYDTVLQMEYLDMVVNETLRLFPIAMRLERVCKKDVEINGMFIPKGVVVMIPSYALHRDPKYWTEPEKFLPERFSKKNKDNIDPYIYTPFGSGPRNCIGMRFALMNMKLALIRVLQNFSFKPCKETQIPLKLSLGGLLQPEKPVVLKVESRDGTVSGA

## CC1(C)CC[C@]23CC[C@@]4(C)[C@]5(C)CC[C@H]6C(C)(C)C(=O)C(C#N)=C[C@]6(C)C5=CC(=O)[C@@]4([C@@H]2C1)N(C1CCCCC1)C3=O
[1]
  Activity: Non-toxic
[2]
  Papp B→A at 0.5 h, 0.5 µM: 0.59 nm/s
[3]
  Activity: inactive
[4]
  inhibition in vivo at 8.5 mg/kg: 30%
[5]
  inhibition: Active
[6]
  remaining at 1 h: 46%
[7]
  Activity: Active
[8]
  Activity: 25%
[9]
  Activity: Non-toxic
[10]
  IC50: 0.932 µM
[11]
  Activity: Non-toxic
[12]
  Activity: Non-toxic
[13]
  Activity: Non-toxic
[14]
  Activity: Non-toxic
[15]
  Activity: 22%
[16]
  survival at 14 day: 0%
[17]
  Activity: Non-toxic
[18]
  IC50: 6.09 µM
[19]
  Activity: 68%
[20]
  IC50: 0.33 µM
[21]
  Activity: Toxic
[22]
  Activity: Toxic
[23]
  Activity: 19%
[24]
  survival at 14 day: 88%
[25]
  inhibition in vivo at 17 mg/kg: 62%
[26]
  Activity: 10%
[27]
  Activity: Non-toxic
